Experimental data taken from ChEMBL document CHEMBL4680065, “Pharmacophore-based screening of diamidine small molecule inhibitors for protein arginine methyltransferases” (RSC Med Chem, 2021).
Calls of active or inactive are those of the source. The rule behind the calls is not given here.

How the values were obtained:
[1] = biological target: T1, Histone-lysine N-methyltransferase EHMT2 (Homo sapiens, UniProt Q96KQ7); experiment: Inhibition of recombinant His-tagged human G9a expressed in Escherichia coli BL21 (DE3) using biotin-labeled histone H3-20 peptide as substrate incubated for 30 mins in presence of [3H]-SAM cofactor by scintillation proximity assay
T1 sequence (Q96KQ7 whole entry): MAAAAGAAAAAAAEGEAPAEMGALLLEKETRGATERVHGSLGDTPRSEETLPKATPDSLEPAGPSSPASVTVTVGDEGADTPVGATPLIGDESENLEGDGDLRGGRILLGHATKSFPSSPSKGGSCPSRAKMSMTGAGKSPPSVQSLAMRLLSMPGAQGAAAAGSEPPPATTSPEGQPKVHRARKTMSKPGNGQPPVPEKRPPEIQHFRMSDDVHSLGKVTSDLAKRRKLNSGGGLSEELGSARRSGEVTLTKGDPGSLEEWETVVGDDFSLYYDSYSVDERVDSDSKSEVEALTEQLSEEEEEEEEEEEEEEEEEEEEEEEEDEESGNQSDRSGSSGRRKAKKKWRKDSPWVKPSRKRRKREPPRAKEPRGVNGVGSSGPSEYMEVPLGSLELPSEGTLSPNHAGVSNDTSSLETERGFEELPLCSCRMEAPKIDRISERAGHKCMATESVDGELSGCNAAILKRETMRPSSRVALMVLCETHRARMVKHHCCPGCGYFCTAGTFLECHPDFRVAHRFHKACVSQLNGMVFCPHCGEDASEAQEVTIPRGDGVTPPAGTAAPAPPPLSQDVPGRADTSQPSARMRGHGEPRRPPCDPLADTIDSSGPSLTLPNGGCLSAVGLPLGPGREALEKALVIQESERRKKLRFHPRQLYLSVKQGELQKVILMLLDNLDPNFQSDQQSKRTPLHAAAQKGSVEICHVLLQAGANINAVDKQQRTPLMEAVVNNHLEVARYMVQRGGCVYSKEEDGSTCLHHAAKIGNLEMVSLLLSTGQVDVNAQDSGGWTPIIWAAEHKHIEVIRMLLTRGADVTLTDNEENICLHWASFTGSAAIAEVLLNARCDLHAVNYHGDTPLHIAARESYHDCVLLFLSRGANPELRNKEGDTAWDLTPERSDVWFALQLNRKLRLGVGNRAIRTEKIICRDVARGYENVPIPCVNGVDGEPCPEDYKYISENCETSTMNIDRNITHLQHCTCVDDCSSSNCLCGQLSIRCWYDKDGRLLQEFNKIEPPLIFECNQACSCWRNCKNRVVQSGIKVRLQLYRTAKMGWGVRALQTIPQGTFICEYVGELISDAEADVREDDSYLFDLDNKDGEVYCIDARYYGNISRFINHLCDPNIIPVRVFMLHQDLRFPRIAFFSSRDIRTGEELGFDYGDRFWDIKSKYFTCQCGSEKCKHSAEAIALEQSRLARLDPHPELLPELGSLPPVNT
Procedure, shortened: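 The inhibitor was serially diluted and added to the enzyme, [3H]-SAM and substrate mixture, and methylated substrate was quantified by scintillation proximity assay. Reactions were held at initial rate, with yield under 10% and substrate near Km. PRMT3, PRMT8 and G9a were His-tagged human proteins, and PRMT7 was GST-tagged, all expressed in E. coli and affinity-purified.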

[2] = biological target: T2, Protein arginine N-methyltransferase 1 (Homo sapiens, UniProt Q99873); experiment: Inhibition of recombinant human His-tagged PRMT1 expressed in Escherichia coli BL21 (DE3) using biotin-labeled histone H4-20 as substrate incubated for 8 mins in presence of [3H]-SAM cofactor by scintillation proximity assay
Target sequence in this assay (Q99873 whole entry): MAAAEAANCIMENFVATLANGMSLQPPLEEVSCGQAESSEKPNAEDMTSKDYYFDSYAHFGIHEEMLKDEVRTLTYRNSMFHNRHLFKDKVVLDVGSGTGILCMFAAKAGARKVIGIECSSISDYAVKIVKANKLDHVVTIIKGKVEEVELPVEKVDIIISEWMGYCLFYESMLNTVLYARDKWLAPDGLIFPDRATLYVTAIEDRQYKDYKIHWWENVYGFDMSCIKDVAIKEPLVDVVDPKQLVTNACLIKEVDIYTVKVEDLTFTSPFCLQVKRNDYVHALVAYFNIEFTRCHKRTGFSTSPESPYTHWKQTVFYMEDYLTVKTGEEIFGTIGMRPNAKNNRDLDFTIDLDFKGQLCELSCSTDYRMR

[3] = biological target: Protein arginine N-methyltransferase 6 (Homo sapiens, UniProt Q96LA8); experiment: Inhibition of PRMT6 (unknown origin) using biotin-labeled SMD1 as substrate incubated for 30 mins in presence of [3H]-SAM cofactor by scintillation proximity assay
Sequence of Protein arginine N-methyltransferase 6 (Q96LA8 whole entry): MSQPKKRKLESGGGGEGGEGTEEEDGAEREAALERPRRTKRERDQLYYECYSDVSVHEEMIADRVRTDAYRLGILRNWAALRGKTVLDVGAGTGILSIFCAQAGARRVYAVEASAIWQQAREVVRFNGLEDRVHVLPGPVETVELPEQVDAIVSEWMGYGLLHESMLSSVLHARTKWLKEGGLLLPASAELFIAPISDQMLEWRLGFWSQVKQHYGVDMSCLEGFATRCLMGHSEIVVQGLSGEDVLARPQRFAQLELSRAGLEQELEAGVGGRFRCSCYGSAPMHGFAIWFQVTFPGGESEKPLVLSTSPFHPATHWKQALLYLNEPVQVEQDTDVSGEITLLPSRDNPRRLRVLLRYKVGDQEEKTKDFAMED

MEG-01 = experiment: Antiproliferative activity against human MEG-01 cells assessed as inhibition of cell growth measured after 72 hrs by CellTiter-Glo assay; format: functional, cell-based; conditions: MEG-01, 72 h
Procedure, shortened: (§1)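 Cells were cultured with the test agent, serially diluted, for 72 h. The control received the same amount of DMSO. Cell viability was then measured, and IC50 values were taken from sensitivity curves.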

[4] = biological target: T3, Histone-lysine N-methyltransferase EHMT2 (Homo sapiens) (UniProt Q96KQ7); experiment: Inhibition of recombinant His-tagged human G9a expressed in Escherichia coli BL21 (DE3) assessed as residual activity at 10 uM using biotin-labeled histone H3-20 peptide as substrate incubated for 30 mins in presence of [3H]-SAM cofactor by scintillation proximity assay relative to control
T3 sequence (whole entry): T1 sequence (Q96KQ7 whole entry)
Procedure, shortened: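 Single-point profiling used 10 μM inhibitor added to the enzyme, [3H]-SAM and substrate mixture. Methylated substrate was quantified by scintillation proximity assay. Reactions were held at initial rate, with yield under 10% and substrate near Km. Enzyme, [3H]-SAM and substrate final levels are given in the supplement.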

[5] = biological target: T2, Protein arginine N-methyltransferase 1; experiment: Non-competitive inhibition of recombinant His-tagged PRMT1 (unknown origin) expressed in Escherichia coli BL21 (DE3) using varying levels of [3H]-SAM as cofactor
Procedure, shortened: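 His-tagged human PRMT1 was expressed in E. coli BL21(DE3) and Ni-affinity purified. IC50 was measured by SPA at varied SAM or biotinylated H4 peptide (0.3125–4.5 μM), with the other component fixed near its Km (0.5 μM); n = 2.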
Target sequence in this assay (Q99873 whole entry, looked up): as the sequence (Q99873 whole entry) above

[6] = biological target: T2, Protein arginine N-methyltransferase 1; experiment: Inhibition of PRMT1 in human MEG-01 cells assessed as reduction in RBM15 total asymmetric arginine methylation level at 100 to 200 nM measured after 24 hrs by immunoblotting analysis; format: cell-based; conditions: dose 100-200 nM
Procedure, shortened: (§2)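 MEG01 cells were cultured for 24 h with the inhibitor (100 nM, 200 nM) or with DMSO control. Cell extracts were resolved by SDS-PAGE and immunoblotted with anti-methyl-RBM15 antibody and the pan-asymmetric methylation antibody α-Asym24. Equal loading was checked by Ponceau S staining.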
Target sequence in this assay (Q99873 whole entry, looked up): as the sequence (Q99873 whole entry) above

CMK = experiment: Antiproliferative activity against human CMK cells assessed as inhibition of cell growth measured after 72 hrs by CellTiter-Glo assay; format: functional, cell-based; procedure, shortened: as §1
[7] = biological target: T2, Protein arginine N-methyltransferase 1; experiment: Inhibition of PRMT1 in human MEG-01 cells assessed as reduction in RBM15 methylation level measured after 24 hrs by immunoblotting analysis; format: cell-based; procedure, shortened: as §2
Target sequence in this assay (Q99873 whole entry, looked up): as the sequence (Q99873 whole entry) above

N=C(N)c1ccc(Nc2ccc(-c3cc4ccc(C(=N)N)cc4[nH]3)cc2)cc1
IC50 [1]: 3.7 µM | IC50 [2]: 2.6 µM | IC50 [3]: 2.8 µM | IC50 (MEG-01): 1.03 µM | Activity [4]: 10.5% | inhibition [5]: Active | inhibition [6]: Active | IC50 (CMK): 1.31 µM | inhibition [7]: Dose-dependent effect
